pIC50: −log10 of the molar value. Calls of active or inactive are those of the source. The rule behind the calls is not given here.
Assays:
[1] = Toxicity in C57BL/6 mouse implanted with mouse E0771 cells assessed as effect on body weight at 7.5 to 15 mg/kg, ip dosed every day for 20 days; format: organism-based; details: in vivo, 480 h, in the assay text read “every other day” for “every day”
Procedure, shortened: (§1)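 C57BL/6 mice, six weeks old, received 2.5×10^5 BL6-B16 or E0771 cells s.c. in the dorsolateral flank in PBS. Dosing began once tumours reached about 100 mm³: 7.5 or 15 mg/kg i.p. every other day in 50 μL DMSO. Vehicle and CA-4P 30 mg/kg served as controls. Body weight was monitored, with 5 animals per group.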

HeLa [2] = test: Cell cycle arrest in human HeLa cells assessed as accumulation of cells at G2/M phase after 24 hrs by propidium iodide staining-based flow cytometric analysis; format: functional
Procedure, shortened: (§2)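 Cells exposed to a range of concentrations for 24 h (HeLa at 5×10^5 cells), then fixed in ice-cold 70% ethanol. Lysis buffer with RNase A and 0.1% Triton X-100 was applied before PI staining. DNA content was read by flow cytometry and G1/S/G2/M fractions taken from DNA histograms. Mean ± SEM of two independent experiments.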

[3] = Toxicity in C57BL/6 mouse implanted with mouse B16-BL6 cells assessed as effect on body weight at 7.5 to 15 mg/kg, ip dosed every day for 18 days; format: organism-based; details: in vivo, 432 h, in the assay text read “every other day” for “every day”; procedure, shortened: as §1
HeLa [4] = test: Induction of apoptosis in human HeLa cells assessed as increase in cleaved PARP levels at 50 nM after 24 hrs by Western blot analysis; format: functional, cell-based
Procedure, shortened: (§3)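 HeLa cells treated 24 h, washed in ice-cold PBS and lysed on ice 30 min. Lysates were spun at 15000 x g, 4 °C. 10 µg protein run on SDS-PAGE and blotted to PVDF. Blots were blocked in 5% BSA overnight at 4 °C and probed 2 h at room temperature. Detection by HRP-secondary and ECL, with bands normalized to β-actin as fold of untreated. Three independent experiments, one-way ANOVA/Dunnett.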

K562 [5] = test: Cell cycle arrest in human K562 cells assessed as mitotic index at 5 times IC50 by Giemsa staining-based assay (reference value: 3%); format: functional
HeLa [6] = test: Cell cycle arrest in human HeLa cells assessed as decrease in p-cdc25c expression at 50 to 250 nM after 24 hrs by Western blot analysis; format: functional, cell-based; procedure, shortened: as §3
HT-29 = test: Cell cycle arrest in human HT-29 cells assessed as reduction in accumulation of cells at G1 phase up to 1000 nM after 24 hrs by propidium iodide staining-based flow cytometric analysis; format: functional; procedure, shortened: as §2
E0771 [7] = test: Growth inhibition of mouse E0771 cells after 72 hrs by MTT assay; format: functional; details: E0771, 72 h
Procedure, shortened: (§4)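 Murine BL6-B16 melanoma and EO771 breast tumor cells were exposed to compound for 72 h. GI50 is reported ± error.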

E0771 [8] = test: Antitumor activity mouse E0771 cells implanted in C57BL/6 mouse assessed tumor growth inhibition at 15 mg/kg, ip dosed every other day for 20 days relative to control; format: functional; details: 480 h, read-out: TGI
Procedure, shortened: (§5)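 Syngeneic allograft: C57BL/6 mice, six weeks old, given 2.5×10^5 BL6-B16 or E0771 cells subcutaneously in the dorsolateral flank in PBS. Dosing began at about 100 mm³. Test compound or reference was given intraperitoneally every other day in 50 μL DMSO, with DMSO vehicle controls. Tumor volume was compared with the vehicle group, 5 animals per group, mean ± SEM, by 2-way ANOVA with Bonferroni correction.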

[9] = Cytotoxicity against human PHA-stimulated PBL after 72 hrs by MTT assay; format: cell-based; details: PHA-stimulated peripheral blood lymphocytes (PBL)
Procedure, shortened: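 Lymphocytes from healthy donors were isolated on a Lymphoprep gradient and held overnight in RPMI-1640 with 10% FBS. Non-adherent cells were set at 5×10^5 cells/mL, either resting or stimulated with 2.5 μg/mL PHA. Cells were exposed to a range of compound concentrations for 72 h and viability read by MTT. GI50 is the mean ± SEM of three separate experiments.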

B16-BL6 [10] = test: Antitumor activity mouse B16-BL6 cells implanted in C57BL/6 mouse assessed tumor growth inhibition at 7.5 mg/kg, ip dosed every other day for 18 days relative to control; format: functional; details: 432 h, read-out: TGI; procedure, shortened: as §5
A549 [11] = test: Cell cycle arrest in human A549 cells assessed as reduction in accumulation of cells at S phase up to 600 nM after 24 hrs by propidium iodide staining-based flow cytometric analysis; format: functional; procedure, shortened: as §2
HeLa [12] = test: Cell cycle arrest in human HeLa cells assessed as decrease in cdc2 phosphorylation at 50 to 250 nM after 24 hrs by Western blot analysis; format: functional, cell-based; procedure, shortened: as §3
K562 [13] = test: Cell cycle arrest in human K562 cells assessed as mitotic index at 10 times IC50 by Giemsa staining-based assay (reference value: 3%); format: functional
CNS carcinoma cell = test: Cytotoxicity against human CNS cancer cells after 48 hrs by SRB assay; format: functional
Procedure, shortened: (§6)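 NCI-60 screen: single-dose pass at 10^-5 M, then a five-concentration assay from 10^-9 to 10^-4 M (highest 100 μM). Exposure was 48 h under standard NCI protocols. GI50, TGI and LC50 were derived per cell line and averaged by subpanel. Repeated tests are the mean of two experiments.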

HeLa [14] = test: Induction of apoptosis in human HeLa cells assessed as decrease in Bcl-2 levels at 50 to 250 nM after 24 hrs by Western blot analysis; format: functional, cell-based; procedure, shortened: as §3
A549 [15] = test: Cell cycle arrest in human A549 cells assessed as accumulation of cells at G2/M phase at 50 nM after 24 hrs by propidium iodide staining-based flow cytometric analysis relative to control; format: functional; procedure, shortened: as §2
A549 [16] = test: Cell cycle arrest in human A549 cells assessed as reduction in accumulation of cells at G1 phase up to 600 nM after 24 hrs by propidium iodide staining-based flow cytometric analysis; format: functional; procedure, shortened: as §2
B16-BL6 [17] = test: Growth inhibition of mouse B16-BL6 cells after 72 hrs by MTT assay; format: functional; details: B16-BL6, 72 h; procedure, shortened: as §4
A549 [18] = test: Cell cycle arrest in human A549 cells assessed as accumulation of cells at G2/M phase after 24 hrs by propidium iodide staining-based flow cytometric analysis; format: functional; procedure, shortened: as §2
HeLa [19] = test: Cell cycle arrest in human HeLa cells assessed as reduction in accumulation of cells at S phase up to 1000 nM after 24 hrs by propidium iodide staining-based flow cytometric analysis; format: functional; procedure, shortened: as §2
K562 [20] = test: Cytotoxicity against human K562 cells after 16 hrs by SRB assay; details: K562, 16 h
Melanoma cell line = test: Cytotoxicity against human melanoma cells after 48 hrs by SRB assay; format: functional; procedure, shortened: as §6
HeLa [21] = test: Cell cycle arrest in human HeLa cells assessed as reduction in accumulation of cells at G1 phase up to 1000 nM after 24 hrs by propidium iodide staining-based flow cytometric analysis; format: functional; procedure, shortened: as §2
Tubulin (Bos taurus) = Tubulin (Bos taurus) (UniProt Q6B856+Q862L2+Q862F3); test: Inhibition of [3H]colchicine binding to bovine brain tubulin at 50 uM after 20 mins relative to control
Procedure, shortened: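 Reaction mixtures held 1 μM tubulin, 5 μM [³H]colchicine and test compound at 5 or 50 μM. Read-out was percent inhibition of colchicine binding.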

[22] = read-out: LC50 (the source's name)

O=C1Nc2c(ccc3ccccc23)C1=Cc1c(-c2ccncc2)nc2sccn12
Activity [1]: Non-Toxic
Activity (HeLa [2]): Dose-dependent effect
Activity [3]: Non-Toxic
Activity (HeLa [4]): Active
Activity (K562 [5]): 35%
Activity (HeLa [6]): Active
Activity (HT-29): Active
GI50 (E0771 [7]): 0.015 µM
inhibition in vivo at 15 mg/kg (E0771 [8]): 56.8%
GI50 at 72 h [9]: 5.5 µM
inhibition in vivo at 7.5 mg/kg (B16-BL6 [10]): 18%
Activity (A549 [11]): Active
Activity (HeLa [12]): Active
Activity (K562 [13]): 58%
GI50 (CNS carcinoma cell): 0.04 µM
TGI (CNS carcinoma cell): 79.8 µM
CC50 (CNS carcinoma cell; [22]): 94.3 µM
Activity (HeLa [14]): Active
Activity (A549 [15]): >80%
Activity (A549 [16]): Active
GI50 (B16-BL6 [17]): 0.305 µM
Activity (A549 [18]): Dose-dependent effect
Activity (HeLa [19]): Active
pIC50 (K562 [20]): 7.52
GI50 (Melanoma cell line): 7.16 µM
TGI (Melanoma cell line): 72.9 µM
CC50 (Melanoma cell line; [22]): 95.3 µM
Activity (HeLa [21]): Active
inhibition (Tubulin (Bos taurus)): 51%

Reference: ChEMBL document CHEMBL4316599, “Synthesis, in vitro and in vivo biological evaluation of substituted 3-(5-imidazo[2,1-b]thiazolylmethylene)-2-indolinones as new potent anticancer agents” (Eur J Med Chem, 2019)
